Columns and labels:
[1] = Initial rates of formation of metabolic intermediate Cytochrome P-450 with compound concentration of 30 uM; assay type: ADME
Method in brief: (§1)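 Cross-inhibition in NADPH-supplemented rabbit liver microsomes at 37 °C. Preincubation with amine at 30, 150 or 300 μM while 457-nm complex formation was monitored. Once it plateaued (6–8 min), racemic hydroxylamine was added at 300 μM. Initial rate and plateau extent were read from ΔA457–500 nm vs time, per nmol P-450.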

[2] = Initial rates of formation of metabolic intermediate Cytochrome P-450 at compound concentration of 7.5-120 uM; assay type: ADME
Method in brief: (§2)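 Rabbit liver microsomes at 2 mg protein/mL with 0.1 mM EDTA, 37 °C, NADPH-dependent. Substrate tested at several concentrations. ΔA457–500 nm followed against time. Rate is the initial slope per nmol P-450 per min; extent is the plateau absorbance. Runs disturbed by a transient 450-nm species were discarded.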

[3] = Lag time between the addition of compound (30 uM) and the first appearance of chromophore; assay type: ADME
Method in brief: (§3)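 Rabbit liver microsomes at 2 mg protein/mL with 0.1 mM EDTA, 37 °C, substrate 30 μM. Complex formation started with 0.4 mM NADPH and followed by dual-wavelength absorbance, 457 vs 500 nm. Initial rate is the initial slope, ΔA×10^4 per nmol P-450 per min. Extent is the plateau absorbance. Lag is the time from NADPH addition to first 457-nm chromophore. Triplicate or single runs.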

[4] = Initial rates of formation of metabolic intermediate Cytochrome P-450 at compound concentration of 30 uM; assay type: ADME; method in brief: as §3
[5] = molecular target: Cytochrome P450 2C19 (Homo sapiens, UniProt P33261); experiment: Apparent binding affinity constant of compound (1.8-60.0) for Cytochrome P450; assay type: ADME, Oryctolagus cuniculus; details: read-out: Ks
Sequence of Cytochrome P450 2C19 (P33261 whole entry): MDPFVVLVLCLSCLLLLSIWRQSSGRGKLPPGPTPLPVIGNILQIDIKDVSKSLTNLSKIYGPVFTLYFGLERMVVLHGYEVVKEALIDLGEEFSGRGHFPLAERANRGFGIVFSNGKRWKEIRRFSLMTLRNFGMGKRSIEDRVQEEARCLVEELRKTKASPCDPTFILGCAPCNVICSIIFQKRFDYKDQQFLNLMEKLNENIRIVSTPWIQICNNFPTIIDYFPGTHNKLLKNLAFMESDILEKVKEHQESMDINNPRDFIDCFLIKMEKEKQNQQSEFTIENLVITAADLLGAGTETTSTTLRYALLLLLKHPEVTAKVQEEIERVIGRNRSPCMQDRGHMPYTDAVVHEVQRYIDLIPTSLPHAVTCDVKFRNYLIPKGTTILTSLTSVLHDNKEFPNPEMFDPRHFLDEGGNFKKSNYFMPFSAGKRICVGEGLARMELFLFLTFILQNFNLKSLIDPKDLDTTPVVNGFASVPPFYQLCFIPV

[6] = Extent rates of formation of metabolic intermediate Cytochrome P-450 at compound concentration of 7.5-120 uM; assay type: ADME; method in brief: as §2
[7] = Initial rates of formation of metabolic intermediate Cytochrome P-450 with compound concentration of 300 uM; assay type: ADME; method in brief: as §1
[8] = Initial rates of formation of metabolic intermediate Cytochrome P-450 with compound concentration of 150 uM; assay type: ADME; method in brief: as §1
[9] = Extent rates of formation of metabolic intermediate Cytochrome P-450 at compound concentration of 30 uM; assay type: ADME; method in brief: as §3

## COc1cc(C[C@H](C)N)c(OC)cc1C
[1]
  Rate: 1.7
[2]
  Rate: 0
[3]
  Lag time: 136 s
[4]
  Rate: 3.1
[5]
  Kd: 6 µM
[6]
  Extent: 0
[7]
  Rate: 1.1
[8]
  Rate: 1.5
[9]
  Extent: 29
